Results on eight compounds are retold here after ChEMBL document CHEMBL2021785, “Compounds of Alpinia katsumadai as potential efflux inhibitors in Mycobacterium smegmatis” (2012).

Test [1] deals with Mycolicibacterium smegmatis. The experiment in a line: Antibacterial activity against Mycobacterium smegmatis mc2 155 after 72 hrs by MTT assay. Type of test: functional. Particulars: str. MC2 155, 72 h. In outline: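 Broth dilution in Mueller-Hinton broth; compounds dissolved in DMSO, two-fold serial dilutions; inoculum adjusted to McFarland 0.5 and diluted to final 5 × 10^5 cfu/mL; cells pre-grown on Columbia blood agar with 5% horse blood, 37 °C, 72 h. Plates incubated 37 °C for 72 h; MIC read after MTT as lowest concentration inhibiting growth.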
On the technique in general: Tetrazolium assays rely on reduction of a dye to a coloured formazan, in cell work by metabolically active cells.

The subject of test [2] is Mycolicibacterium smegmatis MC2 155. The experiment in a line: Inhibition of Multidrug resistance efflux pump in Mycobacterium smegmatis mc2 155 assessed as modulation of ethambutol-mediated antibacterial activity measuring ratio of ethambutol MIC to ethambutol and compound MIC at 64 mg/L after 72 hrs by MTT assay. The procedure, abridged: (§1)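 Checkerboard-type modulation by broth dilution in MHB with DMSO-dissolved modulators: either modulator held constant (half its MIC) with two-fold serially diluted antibiotic/EtBr, or antibiotic fixed with modulator serially diluted. Final inoculum 5 × 10^5 cfu/mL, 37 °C, 72 h, MTT read-out. Modulation factor quantifies shift in antibiotic/EtBr MIC; FICI assesses combination effect.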

The test system is the same in test [3]. The experiment in a line: Inhibition of Multidrug resistance efflux pump in Mycobacterium smegmatis mc2 155 assessed as modulation of EtBr-mediated antibacterial activity measuring reduction in MIC at 1/2 of MIC after 72 hrs by MTT assay relative to control. The procedure, abridged:
as §1

The test system is the same in test [4]. The experiment in a line: Inhibition of Multidrug resistance efflux pump in Mycobacterium smegmatis mc2 155 assessed as modulation of rifampicin-mediated antibacterial activity measuring fractional inhibitory concentration index at 64 mg/L after 72 hrs by MTT assay. The procedure, abridged:
as §1

The test system is the same in test [5]. Briefly: Inhibition of Multidrug resistance efflux pump in Mycobacterium smegmatis mc2 155 assessed as inhibition of EtBr efflux measuring normalized fluorescence at half the MIC measured for 60 mins by spectrophotometry relative to control.
Test [6] has the same test system. Briefly: Inhibition of Multidrug resistance efflux pump in Mycobacterium smegmatis mc2 155 assessed as modulation of EtBr-mediated antibacterial activity measuring ratio of EtBr MIC to EtBr and compound MIC at 64 mg/L after 72 hrs by MTT assay. In outline:
as §1

Test [7] shares this test system. Briefly: Inhibition of Multidrug resistance efflux pump in Mycobacterium smegmatis mc2 155 assessed as modulation of ciprofloxacin-mediated antibacterial activity measuring ratio of ciprofloxacin MIC to ciprofloxacin and compound MIC at 64 mg/L after 72 hrs by MTT assay. In outline: as §1
The test system is the same in test [8]. The experiment in a line: Inhibition of Multidrug resistance efflux pump in Mycobacterium smegmatis mc2 155 assessed as modulation of isoniazid-mediated antibacterial activity measuring ratio of isoniazid MIC to isoniazid and compound MIC at 64 mg/L after 72 hrs by MTT assay. In outline:
as §1

Test [9] has the same test system. Briefly: Inhibition of Multidrug resistance efflux pump in Mycobacterium smegmatis mc2 155 assessed as modulation of EtBr-mediated antibacterial activity measuring fractional inhibitory concentration index at 64 mg/L after 72 hrs by MTT assay. In outline:
as §1

Test [10] has the same test system. The experiment in a line: Inhibition of Multidrug resistance efflux pump in Mycobacterium smegmatis mc2 155 assessed as EtBr accumulation measuring relative fluorescence at half the MIC measured for 60 mins by spectrophotometry relative to control. In outline:
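Overnight 7H9/ADC culture (37 °C, 100 rpm) centrifuged and resuspended in PBS with 0.05% Tween 80 to OD600 0.4. Cells mixed 1:1 with test solutions containing 0.5 mg/L EtBr and 0.4% glucose, compounds from MIC down to 1/16 MIC. Fluorescence (ex 531/em 590 nm) read every 50 s at 37 °C for 60 min; repeated at least three times.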

For test [11] the test system is unchanged. The experiment in a line: Inhibition of Multidrug resistance efflux pump in Mycobacterium smegmatis mc2 155 assessed as modulation of rifampicin-mediated antibacterial activity measuring ratio of rifampicin MIC to rifampicin and compound MIC at 64 mg/L after 72 hrs by MTT assay. The procedure, abridged:
as §1

For test [12] the test system is unchanged. The experiment in a line: Inhibition of Multidrug resistance efflux pump in Mycobacterium smegmatis mc2 155 assessed as modulation of ethambutol-mediated antibacterial activity measuring reduction in MIC at 1/2 of MIC after 72 hrs by MTT assay relative to control. In outline: as §1
Test [13] has the same test system. Briefly: Inhibition of Multidrug resistance efflux pump in Mycobacterium smegmatis mc2 155 assessed as modulation of rifampicin-mediated antibacterial activity measuring reduction in MIC at 1/2 of MIC after 72 hrs by MTT assay relative to control. In outline: as §1
The test system is the same in test [14]. The experiment in a line: Inhibition of Multidrug resistance efflux pump in Mycobacterium smegmatis mc2 155 assessed as modulation of isoniazid-mediated antibacterial activity measuring ratio of isoniazid MIC to isoniazid and compound MIC at 4 mg/L after 72 hrs by MTT assay. In outline:
as §1

The test system is the same in test [15]. Briefly: Inhibition of Multidrug resistance efflux pump in Mycobacterium smegmatis mc2 155 assessed as modulation of EtBr-mediated antibacterial activity measuring ratio of EtBr MIC to EtBr and compound MIC at 4 mg/L after 72 hrs by MTT assay. In outline: as §1
For test [16] the test system is unchanged. Briefly: Inhibition of Multidrug resistance efflux pump in Mycobacterium smegmatis mc2 155 assessed as modulation of rifampicin-mediated antibacterial activity measuring ratio of rifampicin MIC to rifampicin and compound MIC at 4 mg/L after 72 hrs by MTT assay. In outline:
as §1

Values after ≈ are worked out from the molar mass of the structure shown.

Usually MIC stands for the lowest concentration found to suppress growth. Low values mean a more susceptible organism, high ones a less susceptible organism.

Take `CN(C)CCCN1c2ccccc2Sc2ccc(Cl)cc21` [CHLORPROMAZINE]: the MIC in test [1] is 64 µg/mL (≈ 201 µM).
Take `N#CC(C#N)=NNc1cccc(Cl)c1` [CARBONYL CYANIDE M-CHLOROPHENYLHYDRAZONE]: the MIC in [1] stood at 32 µg/mL (≈ 156 µM).
In the case of `O=C1C[C@@H](c2ccccc2)Oc2cc(O)cc(O)c21` [PINOCEMBRIN], the Ratio in test [2] was 2; in test [6], 4; in test [7] it was 1; in test [8], 1; in [11] it was 2. Besides, the fold change (FC) in test [3] was found to be 4; in test [12], 2. Besides, the fractional inhibitory concentration index (FICI) in test [4] was 1.5; in test [9] it was 0.5. The normalized EtBr fluorescence relative to control in test [5] came to 0.765. This compound also showed an MIC in [1] of 128 µg/mL (≈ 499 µM). The RFU in test [10] is 11200.
`O=C(O)c1cn(C2CC2)c2cc(N3CCNCC3)c(F)cc2c1=O` [CIPROFLOXACIN] displayed an MIC in test [1] of 0.125 µg/mL (≈ 0.377 µM).
In the case of `CCCCCCCCCCCCCCCC(=O)O` [PALMITIC ACID], the Ratio worked out at 1 in test [6] and 0.5 in [8]. Further, the minimum inhibitory concentration (MIC) in [1] is 128 µg/mL (≈ 499 µM).
In the case of `O[C@@H](CCc1ccccc1)C[C@H](O)/C=C/c1ccccc1`, the Ratio in [2] stood at 2; in test [6], 8; in test [7] it was 2; in [8], 2; in test [11], 4. Moreover, the fold change (FC) in test [3] and in [13] was 4 throughout. For the same compound, the fractional inhibitory concentration index (FICI) was determined as 0.75 in [4] and 0.25 in test [9]. In test [5], the normalized EtBr fluorescence relative to control was 0.746. For the same compound, the MIC in test [1] was at least 128 µg/mL. In test [10], the RFU is 16500.
Compound `COc1ccc(CCN(C)CCCC(C#N)(c2ccc(OC)c(OC)c2)C(C)C)cc1OC` (configuration not stated) [VERAPAMIL] showed an MIC in test [1] of 512 µg/mL (≈ 1130 µM).
For the compound `CC/C=C\C/C=C\C/C=C\CCCCCCCC(=O)O` [LINOLENIC ACID], the fold change (FC) in [3] and in test [13] was 4 each time. The values for the Ratio in test [14], in [15] and in [16] were 1, 4 and 4, respectively. In test [1], this compound gave an MIC of 8 µg/mL (≈ 28.7 µM).
